Legend:
[1] = species: Mus musculus; assay: In vitro cytotoxicity against L1210 leukemia cell line; type: functional; conditions: read-out: LD50 (the source's name)
Outline: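 L1210 mouse lymphocytic leukemia cells in RPMI 1640 with 10% (v/v) foetal calf serum, in exponential growth, seeded at 1.5 × 10^5 cells/mL in flasks; drug added at final 10^-9 to 10^-4 M for 3 days. Growth and viability counted by trypan blue staining; ID50 is the concentration inhibiting cell growth by 50% of control.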

[2] = species: Mus musculus; assay: In vitro inhibitory activity against L1210 leukemia cell line; type: functional; conditions: read-out: ID50 (the source's name)
Outline: (§1)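 Exponentially growing cells exposed 3 days to drug at final 10^-9 to 10^-4 M. L1210: RPMI 1640 + 10% FCS, seeded 1.5 × 10^5 cells/mL in flasks. MCF7: DMEM + 10% FCS, 10^5 cells/well in 6-well plates. Growth and viability by trypan blue counting; ID50 = concentration inhibiting growth by 50% of control.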

[3] = species: Homo sapiens; assay: In vitro inhibitory activity against MCF-7 mammary cell line; type: functional; conditions: MCF7, read-out: ID50 (the source's name); outline: as §1
[4] = test system: Nucleic Acid; assay: Thermal denaturation of calf-thymus DNA was evaluated; type: functional; conditions: Bos taurus
Outline: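 Calf thymus DNA (% GC 42) at 2 × 10^-4 M in 0.1 SSC (0.15 M NaCl/0.015 M sodium citrate, pH 7.0). Six curves at P/DNA = 0, 0.2, 0.4, 0.6, 0.8 and 1. A260 followed from 20 to 95 °C at 1 °C/min in a 10-mm cell. Tm = midpoint of the hyperchromic transition.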

[5] = Therapeutic effect against P388 leukemia in mice on days 1, 5 and 9 after administration of 25 mg/kg dose expressed as median survival time of treated and control mice (in vivo); type: organism-based; set-up: dose 25 mg/kg; conditions: mouse
Outline: (§2)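 DBA2 mice implanted ip with 10^6 P388 cells on D0; drug given ip on D1, D5, D9. Groups of 7 treated mice, 10 untreated controls. Mice weighed daily; study ended D45. T/C (%) = median survival time of treated over control group.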

[6] = Therapeutic effect against P388 leukemia in mice on days 1, 5 and 9 after administration of 10 mg/kg dose expressed as median survival time of treated and control mice (in vivo); type: organism-based; set-up: dose 10 mg/kg; conditions: mouse; outline: as §2
[7] = Therapeutic effect against P388 leukemia in mice on days 1, 5 and 9 after administration of 5 mg/kg dose expressed as median survival time of treated and control mice (in vivo); type: organism-based; set-up: dose 5 mg/kg; conditions: mouse; outline: as §2
[8] = Therapeutic effect against P388 leukemia in mice on days 1, 5 and 9 after administration of 1.6 mg/kg dose expressed as median survival time of treated and control mice (in vivo); type: organism-based; set-up: dose 1.6 mg/kg; conditions: mouse; outline: as §2

Row | SMILES | CC50 [1] | IC50 [2] | IC50 [3] | ΔTm [4] | other results
1 | NCC(=O)NCC(=O)N[C@@H](Cc1c[nH]cn1)C(=O)NCCNc1ccc(NCCNC(=O)[C@H](Cc2c[nH]cn2)NC(=O)CNC(=O)CN)c2c1C(=O)c1c(O)ccc(O)c1C2=O [listing 1 of 2 here] | 70 nM | 50 nM | 800 nM |  | 
2 | NCCCC(NC(=O)[C@@H](Cc1c[nH]cn1)NC(=O)CNc1ccc(O)c2c1C(=O)c1c(O)ccc(O)c1C2=O)C(=O)O (stereo partly drawn) |  |  |  | 11.3 °C | 
3 | NCC(=O)NCC(=O)N[C@@H](Cc1c[nH]cn1)C(=O)NCCNc1ccc(NCCNC(=O)[C@H](Cc2c[nH]cn2)NC(=O)CNC(=O)CN)c2c1C(=O)c1c(O)ccc(O)c1C2=O [listing 2 of 2 here] |  |  |  |  | T/C [5]: 230; T/C [6]: 150; T/C [7]: 140
4 | O=C1c2c(O)ccc(O)c2C(=O)c2c(NCCNCCO)ccc(NCCNCCO)c21 [MITOXANTRONE] | 7 nM | 7 nM | 270 nM | 15.9 °C | T/C [8]: 190
5 | NCC(=O)NCC(=O)N[C@@H](Cc1c[nH]cn1)C(=O)NCCNc1ccc(NCCNC(=O)[C@@H](Cc2c[nH]cn2)NC(=O)CNC(=O)CN)c2c1C(=O)c1c(O)ccc(O)c1C2=O |  |  |  | 17.1 °C | 

From ChEMBL document CHEMBL1126952, “Synthesis and antitumor properties of an anthraquinone bisubstituted by the copper chelating peptide Gly-Gly-L-His” (J Med Chem, 1993)
